Experimental data published in ChEMBL document CHEMBL3407388, “Synthesis, anticancer activity and molecular docking studies on a series of heterocyclic trans-cyanocombretastatin analogues as antitubulin agents” (2015).

Experiments:
T47D = assay: Cytotoxicity against human T47D cells assessed as growth inhibition after 48 hrs by SRB assay; type: functional
SK-MEL-28 = assay: Cytotoxicity against human SK-MEL-28 cells assessed as growth inhibition after 48 hrs by SRB assay; type: functional; details: SK-MEL-28, 48 h
Procedure, shortened: (§1)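 NCI 60-cell panel; compounds passing a single-dose screen (10−5 M, 48 h) were tested at five 10-fold dilutions (10−4 to 10−8 M) with 48 h drug exposure. GI50 is the molar concentration giving 50% reduction in net cell growth relative to cell numbers on day 0.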

Malme-3M = assay: Cytotoxicity against human MALME-3M cells assessed as growth inhibition after 48 hrs by SRB assay; type: functional; procedure, shortened: as §1
SK-MEL-2 = assay: Cytotoxicity against human SK-MEL-2 cells assessed as growth inhibition after 48 hrs by SRB assay; type: functional; details: SK-MEL-2, 48 h; procedure, shortened: as §1
ACHN = assay: Cytotoxicity against human ACHN cells assessed as growth inhibition after 48 hrs by SRB assay; type: functional; procedure, shortened: as §1
SR = assay: Cytotoxicity against human SR cells assessed as growth inhibition after 48 hrs by SRB assay; type: functional
HOP-62 = assay: Cytotoxicity against human HOP62 cells assessed as growth inhibition after 48 hrs by SRB assay; type: functional; details: HOP-62, 48 h; procedure, shortened: as §1
MDA-MB-468 = assay: Cytotoxicity against human MDA-MB-468 cells assessed as growth inhibition after 48 hrs by SRB assay; type: functional; details: MDA-MB-468, 48 h; procedure, shortened: as §1
HOP-92 = assay: Cytotoxicity against human HOP92 cells assessed as growth inhibition after 48 hrs by SRB assay; type: functional; details: HOP-92, 48 h; procedure, shortened: as §1
NCI-H23 = assay: Cytotoxicity against human NCI-H23 cells assessed as growth inhibition after 48 hrs by SRB assay; type: functional; details: NCI-H23, 48 h; procedure, shortened: as §1
MV4-11 = assay: Anti-leukemic activity against human MV4-11 cells assessed as cell dead after 24 to 48 hrs by annexin V-FITC/7-AAD staining-based flow cytometric analysis; type: functional; details: read-out: LD50 (the source's name)
Procedure, shortened: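 MV4-11 cells grown in IMDM with 10% FBS, penicillin and streptomycin, seeded at 5 × 10^5/ml and treated. At 24 and 48 h they were stained with annexin V-FITC plus 1 μg/ml 7-AAD. Percent dead cells (annexin V+) was read by flow cytometry and expressed relative to the DMSO vehicle control.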

NCI-H322M = assay: Cytotoxicity against human NCI-H322M cells assessed as growth inhibition after 48 hrs by SRB assay; type: functional; procedure, shortened: as §1
SF-539 = assay: Cytotoxicity against human SF539 cells assessed as growth inhibition after 48 hrs by SRB assay; type: functional; details: SF-539, 48 h; procedure, shortened: as §1
CCRF-CEM = assay: Cytotoxicity against human CCRF-CEM cells assessed as growth inhibition after 48 hrs by SRB assay; type: functional; procedure, shortened: as §1
[1] = Cytotoxicity against human EKVX cells assessed as growth inhibition after 48 hrs by SRB assay; type: functional; procedure, shortened: as §1
A549 = assay: Cytotoxicity against human A549 cells assessed as growth inhibition after 48 hrs by SRB assay; type: functional; details: A549, 48 h; procedure, shortened: as §1
Tubulin (Homo sapiens) = Tubulin (Homo sapiens) (UniProt P68371+Q9H4B7+P0DPH7+P68366+Q13509+Q71U36+P04350+Q3ZCM7+P07437+P68363+Q9BQE3+Q6PEY2+Q13885+Q9BVA1+Q9BUF5); assay: Inhibition of tubulin polymerization in human MV4-11 cells at 50 nM after 2 hrs by immunoblot analysis relative to control; type: cell-based
Procedure, shortened: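 MV4-11 AML cells were exposed for 2 h to 25, 50 or 100 nM compound. Free tubulin (supernatant) and polymerized tubulin (pellet) were separated and detected by anti-tubulin immunoblot.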

[2] = Cytotoxicity against human UACC257 cells assessed as growth inhibition after 48 hrs by SRB assay; type: functional; details: UACC-257, 48 h
NCI-H522 = assay: Cytotoxicity against human NCI-H522 cells assessed as growth inhibition after 48 hrs by SRB assay; type: functional; details: NCI-H522, 48 h; procedure, shortened: as §1

SMILES | GI50 (T47D) [nM] | GI50 (SK-MEL-28) [nM] | GI50 (Malme-3M) [nM] | GI50 (SK-MEL-2) [nM] | GI50 (ACHN) [nM] | GI50 (SR) [nM] | GI50 (HOP-62) [nM] | GI50 (MDA-MB-468) [nM] | GI50 (HOP-92) [nM] | GI50 (NCI-H23) [nM] | CC50 (MV4-11) [nM] | GI50 (NCI-H322M) [nM] | GI50 (SF-539) [nM] | GI50 (CCRF-CEM) [nM] | GI50 [1] [nM] | GI50 (A549) [nM] | inhibition (Tubulin (Homo sapiens)) [%] | GI50 [2] [nM] | GI50 (NCI-H522) [nM]
COc1cc(OC)cc(/C(C#N)=C/c2nc3ccccc3s2)c1 | 1180 | 1980 | 699 | 958 | 518 | 402 | 3350 | 2040 | 534 | 2840 | 4340 | > 10000 | 1680 |  |  |  |  |  | 
COc1cc(/C(C#N)=C/c2cc3ccccc3o2)cc(OC)c1OC | 4340 | < 10 | 59900 | < 10 | 217 | < 10 | < 10 | 22 | < 10 | < 10 | 47 | < 10 | < 10 | 24 | 59 | < 10 | > 50 | 63200 | < 10
COc1cc(/C(C#N)=C/c2cc3ccccc3[nH]2)cc(OC)c1OC | 2500 |  | 8280 | < 10 | < 10 | < 10 | < 10 | 22 | < 10 | < 10 | 44 |  | < 10 | 17 | 1160 | < 10 | > 50 | 1060 | < 10
COc1cc(OC)cc(/C(C#N)=C/c2c[nH]c3ccccc23)c1 |  | 81 |  | 51 |  | 33 | 273 | 51 | 68 | 256 | 375 |  | 52 | 42 | 478 | 61 |  |  | 27
COc1ccc(/C(C#N)=C/c2c[nH]c3ccccc23)cc1OC | 6830 | 6250 | 9910 | 4700 | 23700 | 1450 | 8690 |  | 5260 | 7190 | > 20000 | 24300 | 8420 | 2740 | 18500 | 5160 |  | 11900 | 3050
COc1cc(/C(C#N)=C/c2nc3ccccc3s2)cc(OC)c1OC |  | 1810 | 515 | 287 | 89 | 107 | 1930 | 84 |  | 3250 | 233 | 2290 | 97 | 55 |  | 379 |  | > 100000 | 22
COc1cc(/C(C#N)=C/c2coc3ccccc23)cc(OC)c1OC | 811 | 1610 | 868 | 304 | 1940 | 681 | 6980 | 237 | 3020 | 4580 | 4530 | 19100 | 442 | 1410 |  | 665 |  |  | 261
COc1ccc(/C(C#N)=C/c2cc3ccccc3o2)cc1OC | 996 | 3510 | 629 | 487 | 12400 | 470 | 2290 | 421 | 1130 | 3110 | > 20000 | 6180 | 1560 | 777 |  | 520 |  | 18000 | 438
COc1ccc2[nH]cc(/C=C(\C#N)c3cc(OC)c(OC)c(OC)c3)c2c1 | 65 | 92 | 5850 |  | 1660 | 27 | 133 | 35 | 83 | 101 | 467 | 44 | 71 | 64 | 485 | 86 |  | 10700 | 86
COc1ccc(/C(C#N)=C/c2cc3ccccc3[nH]2)cc1OC | 573 | 1940 |  | 312 | 82 | 42 |  | 350 | 58 | 236 |  | 735 | 47 | 62 | 307 | 114 |  | 27000 | 49
COc1cc(/C(C#N)=C/c2cc3ccccc3n2Cc2ccc(C#N)cc2)cc(OC)c1OC | 95200 | 161 |  | 528 | 79 |  | 92 | 41 | 77 | 246 | 369 | 465 | 39 | 136 |  | 76 |  | 62 | 33
COc1cc(/C(C#N)=C/c2c[nH]c3ccccc23)cc(OC)c1OC | 58 | 90 | 12500 |  | 1760 | 22 | 82 | 41 | 1010 | 133 | 565 |  | 99 | 58 | 596 | 78 |  | 11300 | 37
